A selection: hits, their analogues and other compounds. The true share with any hit is near 4.6%.
ALR inh = blocks human ALR sulfhydryl oxidase activity. P55789. purified ALR, DTT oxidation, H2O2 HRP-luminol luminescence. inhibition, % (test concentration not listed). 290,000 compounds, 3.8% hits. AID 485317;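 active means mean replicate inhibition above about 79%, with every replicate also reaching it, limit read from the data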
Pemphigus Ab inh = human desmoglein-3 autoantibody binding inhibition; DSG3-coupled beads, scFv-anti-DSG3-GFP binding, flow cytometry; stronger effect = lower value; binding (percent of control), % at 10 µM; P32926; 310,000 compounds, 0.48% hits;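 active means binding more than 3 SD below its plate's average and above zero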;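 further: hits lower antibody fragment binding to DSG3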
NLRP3 yeast inh = NALP3 inhibition in yeast; Yeast reconstituted NLRP3/ASC/caspase-1, beta-gal luminescence, 24 h; inhibition, % at 10 µM; 330,000 compounds, 0.39% hits; AID 2825;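 active means inhibition of 50% or more; inactive means inhibition below 50%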
NALP1 inh = blocks the NALP1 inflammasome reconstituted in yeast | inhibition, % at 10 µM | S. cerevisiae NALP1/ASC/caspase-1 growth, X-gal OD620, 72 h | AID 2071 | 280,000 compounds, 0.61% hits; in the data active means inhibition mostly above about 24%, no sharp cut-off; inactive means mostly below about 32%
Arrestin-AP2 inh = inhibitors of human beta-arrestin and AP2 interaction; inhibition, % at 10 µM; AID 504490; 340,000 compounds, 0.31% hits; FITC-arrestin peptide / GST-AP2 beads, flow cytometry; AP2 beta2 appendage carries R879A mutation;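 active means inhibition above a set limit, near 3 SD of compounds lacking own fluorescence, cut at about 54% in these data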
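System: GST-AP2 R879A bound to glutathione beads, E. coli-expressed. Also added: 50 nM FITC-arrestin peptide. Schedule: compound with beads 12 min RT, then probe 1 h RT. Signal: bead flow cytometry, FITC channel. Read-out basis: percent response.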
PolyA inh = blocks polyadenylation in yeast reporter cells; activity score, % at 12 µM; 300,000 compounds, 0.02% hits; S. cerevisiae SKY197-pL101 polyadenylation reporter, beta-gal luminescence; efflux-impaired pdr1/pdr3 knockout yeast; score 100 = 6 SD above DMSO;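 active means lowest replicate activity score at least 50, where 100 means six control SD above control mean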;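 further: yeast exposed to compound for 9 h at 30 °C; higher score means more reporter readthrough which indicates perturbed polyadenylation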
Hits are given with their value; n = inactive; x = no result given.

SMILES	ALR inh	Pemphigus Ab inh	NLRP3 yeast inh	NALP1 inh	Arrestin-AP2 inh	PolyA inh
Cc1ccc(N(CC(=O)Nc2cccc(Cl)c2C)S(C)(=O)=O)cc1	n	n	n	n	n	n
Cn1nnnc1SCC(=O)Nc1ccccc1[N+](=O)[O-]	x	x	n	n	n	n
CCCCN1C(=O)C2Cc3c([nH]c4ccccc34)CN2C1=S (stereo not given)	89	n	n	n	n	n
O=C(CN1CCCc2ccccc21)N/N=C/c1c(O)ccc2ccccc12	n	n	n	n	n	n
CC1(C)CC(=O)C2=C(C1)Nc1cc3c(cc1C2c1ccc(F)cc1)OCO3 (stereo not given)	98.0	n	n	n	n	n
CC(C)CC(=O)Nc1ccc2c(c1)nc(CCN1CCOCC1)n2C	x	n	n	n	n	n
Cc1cc(Nc2ccc3c(c2)OCCO3)c2ccccc2n1	x	n	n	n	n	n
CCOc1cc(N2CCOCC2)c(OCC)cc1NC(=O)c1cnccn1	n	x	n	x	x	x
COc1ccc(S(=O)Cc2ccc(C(=O)NC3CC3)o2)cc1 (stereo not given)	n	n	n	n	n	n
CC(C)(C)n1nnnc1C(c1ccncc1)N1CCN(c2ccc(O)cc2)CC1 (stereo not given)	98	n	n	n	n	n
O=C1c2ccccc2C(=O)N1N(c1ccccc1)c1ccccc1	x	n	x	x	n	x
COc1ccc(NC(=O)CSCC(=O)Nc2cc(Cl)ccc2N2CCOCC2)cc1	n	n	n	x	n	n
C=CCOc1ccc(/C=C2/C(=N)N3N=C(CC(=O)N4CCCC4)SC3=NC2=O)cc1OC	99	x	n	n	n	n
O=c1cnnc(SCc2ccc([N+](=O)[O-])cc2)[nH]1	100	n	n	n	n	x
COc1ccc(Nc2nc(-c3ccncc3)nc3ccccc23)cc1	n	n	n	37	n	n
O=C(O)CCCn1cc(NC(=O)c2cc(F)c(F)cc2Cl)cn1	n	n	n	n	n	n
COc1ccc(-c2cc(=O)oc3c(O)c(O)ccc23)cc1	98.5	n	n	n	n	n
Cc1ccc(C(=O)Nc2ccccc2C(=O)NCc2ccco2)cc1	n	n	n	x	n	x
Clc1ccc(OCCCNCc2ccccc2)c2ccccc12	n	n	n	50.1	n	n
CCOC(=O)/C(C#N)=C\C=C1C=CN(C)C=C1	99.0	n	n	n	n	n
Cc1nccc(-c2sc(-c3cccs3)nc2C)n1	85	n	n	x	n	n
O=C(NCc1cccs1)C1CCN(S(=O)(=O)c2cccc3cccnc23)CC1	94.7	n	n	n	n	n
Cc1ccn2cc(-c3cccc(NC(=O)CCC(=O)O)c3)nc2c1	98	n	n	n	n	n
CC1(C)CC(=O)N(CC(=O)NCc2ccccc2)c2ccccc2S1(=O)=O	x	n	n	n	n	n
Cc1nc(C)c(-c2csc(Nc3cccnc3)n2)s1	89.4	n	n	n	n	n
SMILES	ALR inh	Pemphigus Ab inh	NLRP3 yeast inh	NALP1 inh	Arrestin-AP2 inh	PolyA inh
Cc1cc2c(cc1S(=O)(=O)CCC(=O)N1CC(C)CC(C)C1)OCC(=O)N2 (stereo not given)	n	n	n	n	n	n
Cc1cc(C)c2cc(CN(Cc3ccco3)C(=S)NCC3CCCO3)c(=O)[nH]c2c1 (stereo not given)	96	n	n	n	n	n
CCCCCC(=O)Nc1nc(C)c(-c2csc(Nc3cc(Cl)ccc3OC)n2)s1	n	78.6	n	n	n	n
COCCCC1CCN(Cc2cn[nH]c2-c2cc(OC)c(OC)c(OC)c2)CC1	n	n	n	26.4	n	n
O=C(c1cc(F)ccc1F)C1CCCN(C(=O)c2ccc3nccnc3c2)C1 (stereo not given)	n	n	n	n	n	n
c1cc(CNCCN2CCNCC2)ccn1	x	58	x	x	n	x
COc1ccc(NC(=O)c2ccc3c(c2)C(=O)N(Cc2ccncc2)C3=O)cc1S(N)(=O)=O	n	69	n	x	n	x
COc1ccccc1NC(=O)CSc1nc2nc(C)cc(C)c2c(=O)[nH]1	90.6	n	n	n	n	n

Screening data from PubChem.
